Test results from ChEMBL document CHEMBL1136956, “Identification of 2-aminobenzimidazoles as potent melanin-concentrating hormone 1-receptor (MCH1R) antagonists” (Bioorg Med Chem Lett, 2009).

Columns and labels:
[1] = target: T1, Melanin-concentrating hormone receptor 1 (Homo sapiens, UniProt Q99705); experiment: Displacement of [125I]MCH from human MCH1 receptor expressed in CHO-K1 cells by scintillation counting; assay type: cell-based
In short: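 Membranes of CHO-K1 cells stably expressing human MCH1R incubated with [125I]-MCH and compound in 50 mM Tris, 10 mM MgCl2, 2 mM EDTA, bacitracin, 0.2% BSA, pH 7.4, 2 h at room temperature. Bound label collected by filtration onto GF/C filters and counted by scintillation. Non-specific binding defined with 1 µM unlabeled MCH. IC50 reported as mean of at least two experiments.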

[2] = Intrinsic clearance in rat hepatocytes; assay type: ADME, cell-based, Liver, Hepatocyte
[3] = target: T1, Melanin-concentrating hormone receptor 1; experiment: Antagonist activity at human MCH1 receptor expressed in CHO-K1 cells assessed as inhibition of MCH-induced intracellular calcium mobilization by FLIPR assay; assay type: functional, cell-based
In short: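 CHO-K1 cells stably expressing human MCH1R, seeded at 3.0 × 10^4 per well and grown 24 h in DMEM/10% FBS with G418. Cells loaded with Fluo-4 AM plus 2.5 mM probenecid for 1 h at 37 °C, then washed into HBSS/20 mM Hepes/0.5% BSA/2.5 mM probenecid, pH 7.4. Compound added 5 min before MCH; Ca2+ mobilization read on FLIPR. IC50 is mean of ≥2 experiments.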

[4] = Plasma concentration in rat at 30 mg/kg, po after 2 hrs; assay type: ADME, organism-based; set-up: dose 30 mg/kg, route oral
In short: (§1)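 Rats given 30 mg/kg PO; plasma and brain levels determined 2 h post-dose, with brain/plasma ratio taken from these. Mean values, n = 3.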

Brain = experiment: Drug level in rat brain at 30 mg/kg, po after 2 hrs; assay type: ADME, organism-based; set-up: dose 30 mg/kg, route oral; conditions: in vivo; in short: as §1
[5] = Ratio of drug level from brain to plasma in rat at 30 mg/kg, po after 2 hrs; assay type: ADME, organism-based; set-up: dose 30 mg/kg, route oral; conditions: brain and plasma, read-out: BPR; in short: as §1
Rattus norvegicus [6] = experiment: Antiobese activity in high fat fed Sprague-Dawley rat assessed as suppression of […] food intake at 10 mg/kg, po; assay type: functional
In short: (§2)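 Male SD rats with a 26-gauge guide cannula in the third ventricle, used after ≥1 week recovery. Rats fed high-fat diet ~3 h, then given compound (10 or 30 mg/kg) or vehicle orally. 1 h later MCH (5 µg/head in artificial CSF) was injected ICV, 1 h before dark onset. Food intake measured over 2 h; 15–20 rats per group, versus vehicle/MCH group.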

Rattus norvegicus [7] = experiment: Antiobese activity in high fat fed Sprague-Dawley rat assessed as suppression of […] food intake at 30 mg/kg, po; assay type: functional; in short: as §2
[8] = Clearance in rat at 1 mg/kg, iv and 3 mg/kg, po; assay type: ADME, organism-based; conditions: in vivo
In short: (§3)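 Rats dosed at 1 mg/kg IV and 3 mg/kg PO. Clearance, volume of distribution, half-life and oral bioavailability derived from these dosings; mean values, n = 3.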

[9] = Oral bioavailability in rat at 3 mg/kg; assay type: ADME, organism-based; conditions: in vivo; in short: as §3
[10] = Volume of distribution in rat at 1 mg/kg, iv and 3 mg/kg, po; assay type: ADME, organism-based; conditions: in vivo; in short: as §3
[11] = Half life in rat at 1 mg/kg, iv and 3 mg/kg, po; assay type: ADME, organism-based; conditions: in vivo; in short: as §3

T1 sequence (Q99705 whole entry): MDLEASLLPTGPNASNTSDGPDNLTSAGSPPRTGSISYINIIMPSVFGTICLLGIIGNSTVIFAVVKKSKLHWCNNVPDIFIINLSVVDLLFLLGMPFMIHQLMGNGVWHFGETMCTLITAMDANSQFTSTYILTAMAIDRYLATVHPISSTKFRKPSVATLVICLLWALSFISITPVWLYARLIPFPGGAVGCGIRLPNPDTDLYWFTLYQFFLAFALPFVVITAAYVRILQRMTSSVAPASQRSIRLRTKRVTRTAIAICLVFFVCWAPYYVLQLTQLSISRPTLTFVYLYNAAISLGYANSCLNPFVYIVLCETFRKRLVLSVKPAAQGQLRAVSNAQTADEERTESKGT

Structure (SMILES) | IC50 [1] | other results
CC(C)N(C)c1nc2ccc(NC(=O)c3ccc(-c4ccc(C(F)(F)F)cn4)cc3)cc2[nH]1 | 3.1 nM | CLint scaled [2]: 16 mL/min/kg
CN(c1nc2ccc(NC(=O)CCc3ccc(C(F)(F)F)cc3)cc2[nH]1)C1CC1 | 24 nM | –
CC(C)N(C)c1nc2ccc(NC(=O)c3cncc(-c4ccc(F)cc4)c3)cc2[nH]1 | 900 nM | –
CC(C)N(C)c1nc2ccc(NC(=O)c3ncc(-c4ccc(F)cc4)cn3)cc2[nH]1 | 15 nM | CLint scaled [2]: 9 mL/min/kg
CC(C)N(C)c1nc2ccc(NC(=O)CCc3ccc(C(F)(F)F)cc3)cc2s1 | > 750 nM | –
CN1CCC(N(C)c2nc3ccc(NC(=O)CCc4ccc(C(F)(F)F)cc4)cc3[nH]2)CC1 | 23 nM | –
CC(C)N(C)c1nc2ccc(NC(=O)CCc3ccc(C(F)(F)F)cn3)cc2[nH]1 | 41 nM | –
CN(C)c1nc2ccc(NC(=O)CCc3ccc(C(F)(F)F)cc3)cc2[nH]1 | 12 nM | –
CC(C)N(C)c1nc2ccc(NC(=O)c3ccc(-c4ccccc4)nc3)cc2[nH]1 | 8.8 nM | CLint scaled [2]: 12 mL/min/kg
CC(C)N(C)c1nc2ccc(NC(=O)c3ccc(-c4ccc(F)cc4)nc3)cc2[nH]1 | 5.5 nM | CLint scaled [2]: 8 mL/min/kg
CN(c1nc2ccc(NC(=O)CCc3ccc(C(F)(F)F)cc3)cc2[nH]1)C1CCCC1 | 4 nM | IC50 [3]: 22 nM
CC(C)N(C)c1ccc2cc(NC(=O)CCc3ccc(C(F)(F)F)cc3)cnc2n1 | 365 nM | –
CC(=O)N1CCC(N(C)c2nc3ccc(NC(=O)CCc4ccc(C(F)(F)F)cc4)cc3[nH]2)C1 (centres undefined) | 30 nM | –
CN(c1nc2ccc(NC(=O)CCc3ccc(C(F)(F)F)cc3)cc2[nH]1)C1CCCCC1 | 6.7 nM | IC50 [3]: 27 nM
CC(C)N(C)c1ccc2nc(NC(=O)CCc3ccc(C(F)(F)F)cc3)ccc2n1 | 375 nM | –
CC(C)N(C)c1nc2ccc(NC(=O)c3cnc(-c4ccc(F)cc4)cn3)cc2[nH]1 | 2.7 nM | concentration at 2 h [4]: 3.9 µM; Drug uptake (Brain): 1.4 nmol/g; Kp at 2 h [5]: 0.36; Activity (Rattus norvegicus [6]): 32%; Activity (Rattus norvegicus [7]): 72%; clearance [8]: 11 mL/min/kg; bioavailability [9]: 35%; CLint scaled [2]: 10 mL/min/kg; Vd [10]: 1.2 L/kg; half-life [11]: 138 min
CC(C)N(C)c1nc2ccc(NC(=O)CCc3ccc(C(F)(F)F)cc3)cc2[nH]1 | 5.9 nM | IC50 [3]: 21 nM; CLint scaled [2]: 32 mL/min/kg
CCN(c1nc2ccc(NC(=O)CCc3ccc(C(F)(F)F)cc3)cc2[nH]1)C1CCCCC1 | 135 nM | –
CCN(C)c1nc2ccc(NC(=O)CCc3ccc(C(F)(F)F)cc3)cc2[nH]1 | 19 nM | –
CN(c1nc2ccc(NC(=O)CCc3ccc(C(F)(F)F)cc3)cc2[nH]1)C1CCOC1 (centres undefined) | 27 nM | –
O=C(CCc1ccc(C(F)(F)F)cc1)Nc1ccc2nc(N3CCOCC3)[nH]c2c1 | 428 nM | –
